TAAR1 ag: human TAAR1 agonists, primary screen, Fluo-8 calcium fluorescence, CHO RD-HGA16 cells. vehicle wells 0%, saturating PEA agonist 100%. actives 0.99% (n = 360,000). Trace amine-associated receptor 1 (Homo sapiens), Q96RJ0. activation, % at 3 µM;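 active = activation above the mean activation of all test compounds in the run plus 3 SD, cut at about 38% in these data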
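Benchmarks: low control DMSO, high control PEA (EC100); System: CHO RD-HGA16 cells carrying human TAAR1 plus Gα16; Detection: Fluo-8 fluorescence, 5 s baseline then 140 s kinetic read; Schedule: 17-24 h plating, Fluo-8 75 min 37 °C, 30 min RT; Read-out basis: % activation from peak over basal fluorescence ratio, DMSO-to-PEA scaled.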
CHRM1 agonist: human M1 muscarinic receptor agonists, primary screen, Fluo-8 calcium fluorescence, CHO-K1 cells, HTS | Muscarinic acetylcholine receptor M1 (Homo sapiens), P11229 | CHO-K1 hM1, agonist mode; 0% DMSO, 100% acetylcholine EC100 | activation, % at 3 µM | actives 0.33% (n = 360,000) | AID 588814, 2011;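 active = activation above the run's mean compound activation plus 3 SD, cut at about 16% in these data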;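 also: peak over basal fluorescence ratio within a 140 s kinetic read after compound addition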
M1 antag: human M1 muscarinic receptor antagonists, primary screen, CHO-K1 cells, Fluo-8 calcium fluorescence, 1536-well. actives 1.3% (n = 360,000). CHO-K1 hM1, ACh EC80 antagonist. inhibition, % at 3 µM;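 active = percent inhibition above its own plate's cutoff, namely the mean of that plate's compound wells plus 3 SD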;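 also: peak over basal fluorescence ratio during 140 s after agonist addition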
M1 PAM: human M1 muscarinic receptor positive allosteric modulators, primary screen, CHO-K1 cells, Fluo-8 calcium fluorescence, 1536-well; CHO-K1 hM1, ACh EC20; 0% = ACh EC20, 100% = maximal ACh; activation, % at 3 µM; actives 0.088% (n = 360,000); in the data active = activation above about 19%, passing the limit was not always enough
m5-HT2A agonist: mouse Htr2a agonists via beta-arrestin recruitment, primary screen, cell-based, luminescence; 5-hydroxytryptamine receptor 2A (Mus musculus), P35363; CHO-K1 mHTR2A beta-arrestin complementation; percent of 30 µM serotonin response; activation, % at 7.6 µM; actives 0.66% (n = 360,000);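 active = activation above a run cutoff, the mean activation of all tested compounds plus 3 SD, cut at about 14% in these data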
Target sequence (P35363 whole entry, looked up): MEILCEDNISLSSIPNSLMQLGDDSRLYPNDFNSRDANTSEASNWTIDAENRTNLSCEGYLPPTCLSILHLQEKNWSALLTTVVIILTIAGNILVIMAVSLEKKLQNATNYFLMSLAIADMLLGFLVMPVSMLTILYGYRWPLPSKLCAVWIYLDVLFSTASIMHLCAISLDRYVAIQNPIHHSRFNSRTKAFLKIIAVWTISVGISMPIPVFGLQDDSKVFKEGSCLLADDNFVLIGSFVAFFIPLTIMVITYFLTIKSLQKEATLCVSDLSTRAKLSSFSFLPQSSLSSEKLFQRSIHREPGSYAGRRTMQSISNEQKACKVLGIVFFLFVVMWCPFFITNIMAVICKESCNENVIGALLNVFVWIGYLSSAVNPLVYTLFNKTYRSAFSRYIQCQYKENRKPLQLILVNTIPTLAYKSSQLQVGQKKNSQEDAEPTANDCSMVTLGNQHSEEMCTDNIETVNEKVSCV
TAAR1 antag: human TAAR1 antagonists, primary screen, Fluo-8 calcium fluorescence, CHO RD-HGA16 cells. inhibition, % at 3 µM. Trace amine-associated receptor 1 (Homo sapiens), Q96RJ0. actives 1.5% (n = 360,000). antagonist;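 active = inhibition above a per-plate cutoff, the mean inhibition of test compounds on that plate plus 3 SD, cut at about 49% in these data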
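Test system: RD-HGA16 CHO cells with stable hTAAR1 and Gα16 / Probe or stimulus: EC80 β-phenethylamine stimulus / Times: seeding 17-24 h prior, 75-min 37 °C, 30-min RT dye loading / Detection: Fluo-8 calcium-sensitive fluorescence / Read-out basis: % inhibition scaled between DMSO and EC80 PEA controls / Repeats: singlicate, one well per test compound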
Large screens that a line does not name were inactive. Rows were chosen to be rich in hits. Some 3.9% of all compounds tested hit in one or more screens of this group.

COc1cc(C2SCC(=O)N2CCCN(C)C)cc(OC)c1OC (stereo unspecified)	M1 antag 29
O=C(CN1C(=O)NC(CCc2ccccc2)C1=O)Nc1ccc(F)c(F)c1F (stereo unspecified)	TAAR1 ag 44.3
C[C@H]1COc2cc(N3CCCCC3)ccc2S(=O)(=O)N1	none (no result: CHRM1 agonist, M1 antag, M1 PAM, m5-HT2A agonist)
CCCNC(=O)COc1ccc(S(=O)(=O)Nc2ccc(C)cc2)cc1	TAAR1 ag 40
CCOc1ccccc1Nc1cc2n(c(=O)n1)CCc1cc(OC)c(OC)cc1-2	none
CC(=O)Nc1cccc(-c2nnc(-c3ccc(C)cc3)o2)c1	none
CCOC(=O)C1(Cc2cccc(OC)c2)CCN(C/C=C/c2ccccc2)CC1	none
NC(=O)c1ccc[n+]([C@H]2O[C@@H](COP(=O)([O-])OP(=O)(O)OC[C@H]3O[C@@H](n4cnc5c(N)ncnc54)[C@H](O)[C@@H]3O)[C@H](O)[C@@H]2O)c1	CHRM1 agonist 27 (no result: TAAR1 ag, TAAR1 antag)
CCOC(=O)[C@@H]1[C@H]2COc3ccccc3[C@@H]2N2C(=O)N(c3ccc(C(F)(F)F)cc3)C(=O)[C@@]12C	none
O=[N+]([O-])c1ccc(-c2nc(-c3cccs3)c(-c3cccs3)[nH]2)cc1	TAAR1 antag 61
O=C(N/N=C\c1cn(-c2ccccc2)nc1-c1ccccc1)c1ccc(Br)o1	TAAR1 antag 54
Cc1[nH]c2ccccc2c1CC(=O)Nc1ccc(Nc2cccnc2)c(-c2ccc(OC(F)(F)F)cc2)c1	none (no result: CHRM1 agonist, M1 antag, M1 PAM, m5-HT2A agonist)
COc1ccc(Oc2c(C)oc3c(CN(C)C)c(O)ccc3c2=O)cc1	M1 antag 32
COc1ccc(CC(=O)NCc2ccc(Cl)cc2)cc1S(=O)(=O)N1CCOCC1	none
O=C(N/N=C/c1ccccn1)c1ccc(Br)cc1	none
CC(C)NC(=O)N1CC(c2ccccc2)C(c2ccc(Cl)cc2)=N1 (stereo unspecified)	M1 antag 35
CCOC(=O)C1CCCN(C(=O)c2cc(-c3ccc(C)cc3)on2)C1 (stereo unspecified)	none
COc1ccc(/C=N/n2nnnc2N)c(OC)c1	M1 antag 38
Cn1c(=O)[nH]c(=O)c2c1nc(SCC(=O)O)n2CCOc1ccccc1	M1 antag 55
C[C@@]12C(=O)Nc3ccccc3C(=O)N1[C@H]1c3cc(Cl)ccc3OC[C@@H]1[C@@H]2c1ccccc1	M1 antag 33.3
O=C(Cc1cccs1)Nc1ccc(-c2nnc(-c3ccccc3)o2)cc1	none
CNc1snc(C)c1C(=O)OCC(=O)NCc1ccccc1OC	none
Cc1ccc(N2CC(C(=O)N3CCc4ccccc43)CC2=O)cc1 (stereo unspecified)	none
O=C(CCN1C(=O)/C(=C/c2ccc(Cl)cc2)SC1=S)NC1C=CS(=O)(=O)C1 (stereo unspecified)	none
C/C(=N/OC(=O)c1ccc(C)cc1)c1ccc(N2C(=O)C3CCCCC3C2=O)cc1 (stereo unspecified)	TAAR1 antag 66
CC(C(=O)OCC(=O)N1CCN(c2ccccc2)CC1)N1C(=O)c2ccccc2C1=O (stereo unspecified)	none
CCCCCOc1ccc(C2C(C(=O)c3ccc(C)o3)=C(O)C(=O)N2c2cc(C)on2)cc1 (stereo unspecified)	none
COC(=O)C1=C(C)OC(N)=C(C#N)C1c1cc2cc(C)ccc2nc1Cl (stereo unspecified)	CHRM1 agonist 24
CCc1nc2ccc(C(=O)Nc3ccc(NC(C)=O)cc3)cn2c1N(CCC(C)C)CCN(C)C	none
CCOC(=O)N1CCN(CC(=O)Nc2c(C(=O)OC)[nH]c3ccccc23)CC1	none
CN(c1ccccc1)S(=O)(=O)c1cccc(NC(=O)CCNC(=O)c2ccccc2)c1	TAAR1 antag 53.8
COc1ccc(C(C)(C)C)cc1NS(=O)(=O)c1cccc2cccnc12	M1 PAM 32
